Compound activity: PubChem BioAssay, Broad Institute
The list is not random: actives were taken first. Their share in the collection is about 2.6%.
miR122 inh: miR-122 Renilla sensor signal increase in Huh7, primary screen, miR-122 inhibitor project, cell-based, single point, plate reader | Huh7 miR-122 Renilla luciferase sensor, 48 h; neutral wells = 0, positive control = 100 | activation (reporter increase), % at 12.5 µM | actives 0.3% (n = 340,000);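 active = mean replicate activation score at least 90 and every replicate individually at or above 90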;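 also: higher luciferase means less miR-122 activity so hits act as miR-122 inhibitors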
ERAP1 inh: human ERAP1 aminopeptidase inhibitors, primary screen, biochemical, single point, plate reader | Endoplasmic reticulum aminopeptidase 1 (Homo sapiens), Q9NZ08 | recombinant ERAP1, Leu-AMC fluorescence, 60 min | inhibition, % at 10.7 µM | actives 0.15% (n = 340,000);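 active = mean replicate inhibition of at least 30%, or all replicates individually reaching that 30% level; inactive = mean below 30% and not every replicate reaching it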;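 also: 0% = neutral control wells and 100% = L-leucinethiol positive control wells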
DENV2 CPE: inhibitors of DENV2 cytopathic effect, primary screen, cell-based, plate reader, single concentration | DENV2-infected cells, cytopathic effect rescue | CPE inhibition, % at 9.99 µM | actives 1.7% (n = 350,000); in the data active = CPE inhibition above about 20%, passing the limit was not always enough; tested in BHK-21 cells;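 also: 0% = median of neutral control wells and 100% = median of positive control wells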
CFTR F508del cor: F508del CFTR correction, initial screen, CFBE line, single point | CFBE cells, YFP halide quenching; stimulated with forskolin plus potentiator P3; % fluorescence drop versus neutral controls | activity (quench increase), % at 7.58 µM | actives 0.36% (n = 350,000) | AID 720511, 2013;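 active = mean added fluorescence quench of at least 8% versus neutral control, with both replicates also reaching 8%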;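 also: cells transiently co-express mutant CFTR-F508del with the halide-sensitive YFP; corrector assay measuring rescue of mutant channel to the surface after 24 h compound exposure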
GSIS activator: GLuc luminescence reporter in INS-1E cells, primary screen for activators of glucose-dependent secretion of insulin | INS-1E GLuc reporter insulin secretion, 2-3 h | activation, % at 16.6 µM | actives 0.61% (n = 370,000) | AID 743287, 2014;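 active = lowest replicate activation of at least 40%, so every replicate reaches that level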;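 also: 0% = median of neutral control wells and 100% = median of IBMX positive control wells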
E-sel inducer: E-selectin induction in HUVECs, primary screen, imaging, HUVEC, immunofluorescence imaging, single point; normalized: neutral wells 0, TNF-alpha wells 100; P16581; AID 686992, 2013; actives 0.37% (n = 260,000); activation, % at 7.58 µM;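 active = mean E-selectin-positive cell signal at least 10% of the positive control, reached in at least 60% of replicates, without over 20% cell loss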
Target sequence (P16581 whole entry, looked up): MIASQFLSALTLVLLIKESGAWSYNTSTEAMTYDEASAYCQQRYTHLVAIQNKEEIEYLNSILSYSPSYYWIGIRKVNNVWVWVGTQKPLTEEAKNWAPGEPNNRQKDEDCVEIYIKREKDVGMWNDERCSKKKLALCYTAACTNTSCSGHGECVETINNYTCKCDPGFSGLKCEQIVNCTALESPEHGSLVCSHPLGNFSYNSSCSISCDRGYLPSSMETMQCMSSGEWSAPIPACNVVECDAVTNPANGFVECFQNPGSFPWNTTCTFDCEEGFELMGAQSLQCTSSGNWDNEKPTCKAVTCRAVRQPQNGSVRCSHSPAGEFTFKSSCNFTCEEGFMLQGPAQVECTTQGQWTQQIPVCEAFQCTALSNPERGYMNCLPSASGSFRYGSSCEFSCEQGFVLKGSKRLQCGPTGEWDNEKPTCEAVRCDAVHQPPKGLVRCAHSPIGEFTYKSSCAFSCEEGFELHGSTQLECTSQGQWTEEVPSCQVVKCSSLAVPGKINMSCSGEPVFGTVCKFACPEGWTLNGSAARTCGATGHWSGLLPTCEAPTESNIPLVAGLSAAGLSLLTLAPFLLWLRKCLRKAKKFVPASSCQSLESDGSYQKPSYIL
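assay system = HUVEC, human umbilical vein endothelial cells | input = 3,000 HUVEC seeded per well | medium = EGM-2 growth medium on 0.1% gelatin-coated wells | dosing = one compound dose added by pin transfer | signal = immunofluorescence imaging | read-out basis = % PE-positive cells | control set = TNF-alpha, DMSO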
* marks the source's active call; other numbers are inactive results; ! = not active in a repeat; [ ] = remark or other dose.

How did O=C(C[C@H]1CC[C@@H]2[C@H](COC[C@H](O)CN2CCc2ccccc2)O1)NCc1ccc(Oc2ccccc2)cc1 do in these assays?
miR122 inh: -12[16.7 µM]; ERAP1 inh: 1; DENV2 CPE: -21; CFTR F508del cor: -1; GSIS activator: -14; E-sel inducer: 0

Results for CN1CCN(c2nc(-c3ccccc3O)nc3ccccc23)CC1 ?
ERAP1 inh: 3; DENV2 CPE: -6; CFTR F508del cor: 2; GSIS activator: -8; E-sel inducer: 0

What do the screens show for `C[C@@H]1CN([C@H](C)CO)C(=O)c2cc(N(C)C)ccc2O[C@H]1CN(C)S(=O)(=O)c1cn(C)cn1`?
miR122 inh: -4[16.7 µM]; ERAP1 inh: 1; DENV2 CPE: 9; CFTR F508del cor: 1; GSIS activator: 5; E-sel inducer: 63*

How did CC12CCC(=O)N1C(C(=O)Nc1nc(-c3ccccc3)cs1)CS2 (stereo unspecified) do in these assays?
ERAP1 inh: -1; DENV2 CPE: 29*; CFTR F508del cor: -4; GSIS activator: 25; E-sel inducer: 0

Results for O=C1CSC(c2ccc([N+](=O)[O-])cc2)N1C1CCCCC1 (stereo unspecified) ?
ERAP1 inh: -1; DENV2 CPE: 2; CFTR F508del cor: 3; GSIS activator: 87*

How did COc1cccc(-c2ccc([C@H]3[C@H](CO)N4CCCCN(C(=O)c5ccc(F)cc5)C[C@@H]34)cc2)c1 do in these assays?
miR122 inh: 9[16.7 µM]; ERAP1 inh: 1; DENV2 CPE: 37*; CFTR F508del cor: 0; GSIS activator: -5; E-sel inducer: -1

What do the screens show for `C[C@@H]1CN([C@@H](C)CO)C(=O)Cc2cc(NC(=O)CCN3CCOCC3)ccc2O[C@H]1CN(C)CC1CCCCC1`?
miR122 inh: 7[16.7 µM]; ERAP1 inh: 1; DENV2 CPE: -1; CFTR F508del cor: 0; GSIS activator: 11; E-sel inducer: 3

Results for C[C@@H]1CN([C@@H](C)CO)C(=O)c2cc(-c3ccccc3F)cnc2O[C@H]1CN(C)Cc1cccc(C(=O)O)c1 ?
miR122 inh: 2[16.7 µM]; ERAP1 inh: 0; DENV2 CPE: -3; CFTR F508del cor: 0; GSIS activator: -5; E-sel inducer: 0

How did COC(=O)[C@H]1Cc2c([nH]c3ccccc23)[C@H](c2ccccc2)N1 do in these assays?
miR122 inh: 2; ERAP1 inh: -4; DENV2 CPE: -2; CFTR F508del cor: 1; GSIS activator: 8; E-sel inducer: 0

Results for Cc1ccc(-n2sc3cc(F)ccc3c2=O)c(C)c1 ?
miR122 inh: -3; DENV2 CPE: 16; CFTR F508del cor: -4; GSIS activator: 207*

Results for CO[C@H]1CN(C)C(=O)c2cc(NC(=O)C3CC3)ccc2OC[C@@H](C)N(C(=O)CN2CCOCC2)C[C@H]1C ?
DENV2 CPE: 0; CFTR F508del cor: 0; GSIS activator: 14; E-sel inducer: 0

How did O=C(Cc1ccccn1)N1CC(=O)N2[C@@H](CO)[C@H](c3ccc(C#CC4CCCC4)cc3)[C@@H]2C1 do in these assays?
ERAP1 inh: 32*; DENV2 CPE: 6; CFTR F508del cor: 1; GSIS activator: 2; E-sel inducer: -1

Results for Cc1ccc(S(=O)(=O)N[C@H]2CC[C@H](CC(=O)N3CCc4ccccc4C3)O[C@@H]2CO)cc1 ?
miR122 inh: -2[16.7 µM]; ERAP1 inh: -2; DENV2 CPE: 3; CFTR F508del cor: -3; GSIS activator: -6; E-sel inducer: 0

How did C[C@@H]1CN([C@H](C)CO)C(=O)Cc2cc(N(C)C)ccc2O[C@@H]1CN(C)Cc1ccc(C(=O)Nc2ccccc2N)cc1 do in these assays?
miR122 inh: 130*[16.7 µM]; ERAP1 inh: 0; DENV2 CPE: -7; CFTR F508del cor: 6; GSIS activator: 0; E-sel inducer: 6

Results for CC(C)NC(=O)Nc1ccc2c(c1)C(=O)N([C@H](C)CO)C[C@@H](C)[C@@H](CN(C)Cc1ccc(C(=O)O)cc1)OCCCC[C@H](C)O2 ?
miR122 inh: 0[16.7 µM]; ERAP1 inh: -3; DENV2 CPE: 39*; CFTR F508del cor: -3; GSIS activator: 45; E-sel inducer: 1

How did O=C(CN1CCOCC1)N[C@@H]1CC[C@H](CCNC(=O)C2CCCC2)O[C@@H]1CO do in these assays?
miR122 inh: 32[16.7 µM]; ERAP1 inh: 0; DENV2 CPE: 10; CFTR F508del cor: 0; GSIS activator: 13; E-sel inducer: 0

What do the screens show for `Cc1ccc(S(=O)(=O)Nc2ccc3c(c2)C(=O)N([C@@H](C)CO)C[C@@H](C)[C@H](CN(C)S(=O)(=O)c2cn(C)cn2)OCCCC[C@@H](C)O3)cc1`?
miR122 inh: 4[16.7 µM]; ERAP1 inh: -4; DENV2 CPE: 21*; CFTR F508del cor: -1; GSIS activator: 11; E-sel inducer: 0

What do the screens show for `COC1=CC(=O)C(OC)=C(OC)C1=O`?
ERAP1 inh: 2; CFTR F508del cor: -5; GSIS activator: 44*; E-sel inducer: 0

What do the screens show for `CCOC(=O)c1cnc2c(c(C3CC3)nn2C)c1N1CCOCC1`?
miR122 inh: -1; DENV2 CPE: 6; CFTR F508del cor: 0; GSIS activator: 32; E-sel inducer: 29*

Results for CSc1nc(N2CCOCC2)c2ccccc2n1 ?
miR122 inh: -5; ERAP1 inh: -1; DENV2 CPE: -2; CFTR F508del cor: -2; GSIS activator: 92*

How did CCCNC(=O)N1CCC2(CC1)CN(C(C)=O)[C@@H](CO)c1c2c2ccc(OC)cc2n1C do in these assays?
GSIS activator: 17

What do the screens show for `CCO[C@H]1OC(C(=O)NC2CC2)=C[C@@H](c2ccc(C(F)(F)F)cc2)[C@@H]1CCCO`?
miR122 inh: 0; ERAP1 inh: 4; DENV2 CPE: 25*!; CFTR F508del cor: 0; GSIS activator: -42; E-sel inducer: 0

Results for COc1ccc(-n2c(C)c(C(C)=O)c3cc(OCC(N)=O)ccc32)cc1 ?
miR122 inh: -6; ERAP1 inh: 2; DENV2 CPE: 5; CFTR F508del cor: -1; GSIS activator: 8; E-sel inducer: -2

How did Cc1cccc(S(=O)(=O)N2C[C@H]3[C@@H](c4ccccc42)[C@H](CO)N3CC2CCCC2)c1 do in these assays?
miR122 inh: 12[16.7 µM]; ERAP1 inh: 0; DENV2 CPE: 3; CFTR F508del cor: 14*; GSIS activator: -22; E-sel inducer: 0

Results for COc1ccc(N2c3ccccc3CN(Cc3ccccc3)CC2Cc2cc(OC)c(OC)c(OC)c2)cc1 (stereo unspecified) ?
miR122 inh: 1; ERAP1 inh: -2; DENV2 CPE: -7; CFTR F508del cor: -5; GSIS activator: 38; E-sel inducer: 0
